Here are results for 27 compounds from ChEMBL document CHEMBL1140689, “Benzyl amide-ketoacid inhibitors of HIV-integrase” (Bioorg Med Chem Lett, 2007).

In one assay the test system is Human immunodeficiency virus 1. In words: Antiviral activity against luciferase containing HIV1 NL4-3 virus in MT2 cells. It counts as functional, organism-based. The settings on record: Human immunodeficiency virus 1, NL4-3, MT2.
As to `CC1(C)OC(=O)/C(=C/C(=O)NCc2ccc(F)cc2)O1`, the 50% effective concentration (EC50) was found to be 1200 nM.
Take `CN(Cc1ccc(F)cc1)C(=O)/C=C(\O)C(=O)O`: the response was half-maximal at 600 nM (EC50).
Same read-out and setting: in the case of `O=C(/C=C(\O)C(=O)O)NCc1ccc(F)cc1` it was 5900 nM.

Biological target in another assay: not listed separately
In words: Inhibition of HIV1 recombinant integrase. Also noted: species or system Human immunodeficiency virus 1.
Details: not given
An outline of the steps: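 Strand-transfer scintillation proximity readout. 5 pmol biotin-labeled substrate DNA bound to 100 μg streptavidin SPA beads. Recombinant integrase (0.26 ng) loaded onto the beads for 90 min at 37 °C, and unbound enzyme washed off. Inhibitors then added with 0.1 fmol 33P-labeled target DNA. Reaction stopped with EDTA (10 mM final). Integration measured as scintillation CPM.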
Consider `C[C@@H](NC(=O)/C=C(\O)C(=O)O)c1ccccc1`, for which the IC50 was more than 300000 nM.
`CC(C)(C)c1ccc(CNC(=O)/C=C(\O)C(=O)O)cc1`: the IC50 stood at 180000 nM.
For the compound `O=C(/C=C(\O)C(=O)O)NCc1ccccc1F`, the IC50 came out at 1800 nM.
Consider `O=C(/C=C(\O)C(=O)O)NCc1ccc(Cl)cc1`, for which the IC50 was determined as 1100 nM.
Consider `O=C(/C=C(\O)C(=O)O)NCc1cc(F)cc(F)c1`, for which the half-inhibitory concentration (IC50) amounted to 1700 nM.
As to `Cc1ccc(CNC(=O)/C=C(\O)C(=O)O)cc1F`, the half-inhibitory concentration (IC50) came to 200 nM.
For the compound `Cc1cccc(CNC(=O)/C=C(\O)C(=O)O)c1`, the IC50 was 300 nM.
In the case of `O=C(/C=C(\O)C(=O)O)NCc1ccccc1`, the half-inhibitory concentration (IC50) was determined as 300 nM.
Consider `COc1ccccc1CNC(=O)/C=C(\O)C(=O)O`, for which the IC50 came out at 500 nM.
Take `O=C(/C=C(\O)C(=O)O)NCc1ccc([N+](=O)[O-])cc1`: the IC50 worked out at 2100 nM.
Still for that read-out and setting: the same measure for `O=C(/C=C(\O)C(=O)O)NCc1cccc(F)c1`: 1200 nM.
For the compound `Cc1ccc(CNC(=O)/C=C(\O)C(=O)O)cc1`, the IC50 was 1400 nM.
`O=C(/C=C(\O)C(=O)O)NCc1ccc(Cl)nc1`: the IC50 was found to be 700 nM.
With `CN(Cc1ccc(F)cc1)C(=O)/C=C(\O)C(=O)O`, the IC50 turned out to be 110 nM.
With `O=C(/C=C(\O)C(=O)O)NCc1cccc(Cl)c1`, the 50% inhibitory concentration (IC50) was determined as 600 nM.
Turning to `COc1cccc(CNC(=O)/C=C(\O)C(=O)O)c1`, the IC50 turned out to be 2400 nM.
For `Cc1ccccc1CNC(=O)/C=C(\O)C(=O)O`, the half-maximal inhibitory concentration (IC50) is 1300 nM.
Consider `COc1ccc(CNC(=O)/C=C(\O)C(=O)O)c(OC)c1`, for which the half-inhibitory concentration (IC50) amounted to 7500 nM.
In the case of `O=C(/C=C(\O)C(=O)O)NCc1ccc(F)cc1`, the IC50 was 200 nM.
For the compound `COc1ccc(CNC(=O)/C=C(\O)C(=O)O)cc1`, the half-inhibitory concentration (IC50) worked out at 4200 nM.
For the compound `C[C@H](NC(=O)/C=C(\O)C(=O)O)c1ccccc1`, the IC50 was found to be 24000 nM.
Consider `O=C(/C=C(\O)C(=O)O)NCc1ccccc1Cl`, for which the half-inhibitory concentration (IC50) was 1700 nM.
On to `O=C(/C=C(\O)C(=O)O)NCc1ccc(C(F)(F)F)cc1`, for which the concentration for half-maximal inhibition (IC50) worked out at 9000 nM.
With `CC(NC(=O)/C=C(\O)C(=O)O)c1ccc(F)cc1` (centres undefined), the concentration for half-maximal inhibition (IC50) came to 3000 nM.
Turning to `COc1ccc(CNC(=O)/C=C(\O)C(=O)O)cc1Cl`, the concentration for half-maximal inhibition (IC50) was determined as 300 nM.
Same read-out and setting: in the case of `O=C(/C=C(\O)C(=O)O)NCc1cccc(Cl)c1Cl` it was 200 nM.

The EC50 is the midpoint of the concentration-response curve. Read a low EC50 as an effect from little substance. Broadly, the IC50 is the concentration that gives 50% inhibition.
